ChEMBL document CHEMBL4834414 (J Med Chem, 2021)
Calls of active or inactive are those of the source. The rule behind the calls is not given here.

How the values were obtained:
[1] = target: T1, Microtubule-associated protein 1 light chain 3 alpha (Homo sapiens, UniProt Q9H492); assay: Displacement of sGFP-p62-LIR peptide from human N-terminal SNAP-fused LC3A by time-resolved FRET assay
How it was run: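 HTRF displacement: 10 nM N-terminal SNAP-LC3A labeled with terbium cryptate (donor) and 1 μM p62-LIR-sGFP (acceptor), with compound at varying concentrations in 1% DMSO. Buffer 25 mM HEPES pH 7.5, 150 mM KF, 10% glycerol, 0.1% CHAPS, 5 mM DTT. Incubated 2 h at RT; excitation 340 nm, emission read at 520 and 620 nm. IC50 with SD; Ki calculated.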

[2] = target: T2, Microtubule-associated protein 1 light chain 3 beta (Homo sapiens, UniProt Q9GZQ8); assay: Displacement of sGFP-p62-LIR peptide from human N-terminal SNAP-fused LC3B by time-resolved FRET assay
[3] = target: T1, Microtubule-associated protein 1 light chain 3 alpha; assay: Binding affinity to human LC3A expressed in Escherichia coli BL21-(DE3) by single site binding model based isothermal titration calorimetry
How it was run: (§1)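 Human Atg8-family proteins (LC3A, LC3C, GABARAP, GABARAPL1, GABARAPL2) expressed with a modified Ub tag, equilibrated in 50 mM Na2HPO4, 100 mM NaCl, 5% DMSO, pH 7.0; ligand prepared in the same buffer. ITC at 25 °C: 0.4 mM ligand titrated into 0.020 mM protein in 21 injections. Kd from a nonlinear least-squares fit to a single-site binding model.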

[4] = target: Microtubule-associated protein 1 light chain 3 gamma (Homo sapiens) (UniProt Q9BXW4); assay: Binding affinity to human LC3C expressed in Escherichia coli BL21-(DE3) by single site binding model based isothermal titration calorimetry; how it was run: as §1
[5] = target: Gamma-aminobutyric acid receptor-associated protein (Homo sapiens) (UniProt O95166); assay: Binding affinity to human GABARAP expressed in Escherichia coli T7 by single site binding model based isothermal titration calorimetry; how it was run: as §1
[6] = target: Gamma-aminobutyric acid receptor-associated protein-like 1 (Homo sapiens) (UniProt Q9H0R8); assay: Binding affinity to human GABARAPL1 expressed in Escherichia coli T7 by single site binding model based isothermal titration calorimetry; how it was run: as §1
[7] = target: Gamma-aminobutyric acid receptor-associated protein-like 2 (Homo sapiens) (UniProt P60520); assay: Binding affinity to human GABARAPL2 expressed in Escherichia coli T7 by single site binding model based isothermal titration calorimetry; how it was run: as §1
[8] = target: T1, Microtubule-associated protein 1 light chain 3 alpha; assay: Binding affinity to human LC3A expressed in Escherichia coli BL21-(DE3) by isothermal titration calorimetry
How it was run: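 His-tagged LC3A from E. coli BL21(DE3), TEV-cleaved and purified by IMAC, reverse IMAC and SEC into HTRF buffer (25 mM HEPES pH 7.5, 150 mM KF, 10% glycerol, 5 mM DTT), plus 0.1% CHAPS and 1% DMSO. ITC at 25 °C, stirring 75 rpm: 80 μM protein; inhibitor at 500 μM or 1 mM. Injection settings optimized per compound; dilution heats checked by blank titrations.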

[9] = target: T1, Microtubule-associated protein 1 light chain 3 alpha; assay: Binding affinity to recombinant LC3A (unknown origin) assessed as shift of melting temperature by differential scanning fluorimetry
How it was run: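 LC3A at 30 μM in HTRF buffer with 0.1% CHAPS, 2.5× SYPRO orange, 300 μM inhibitor and 1% DMSO, with a no-protein background. Heated 25.0 to 79.8 °C at 1 °C/min; excitation 490 nm, emission 570 nm. Tm taken as the first-derivative maximum; ΔTm against DMSO control. Triplicates in three independent experiments.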

[10] = target: T2, Microtubule-associated protein 1 light chain 3 beta; assay: Binding affinity to human LC3B expressed in Escherichia coli BL21-(DE3) by isothermal titration calorimetry
[11] = target: T2, Microtubule-associated protein 1 light chain 3 beta

Chain of Microtubule-associated protein 1 light chain 3 gamma (Homo sapiens) (Q9BXW4 whole entry): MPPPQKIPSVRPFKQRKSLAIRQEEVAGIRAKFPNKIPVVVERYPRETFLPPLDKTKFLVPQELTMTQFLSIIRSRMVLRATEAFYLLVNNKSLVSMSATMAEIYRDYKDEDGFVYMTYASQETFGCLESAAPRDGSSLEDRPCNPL
Chain of Gamma-aminobutyric acid receptor-associated protein (Homo sapiens) (O95166 whole entry): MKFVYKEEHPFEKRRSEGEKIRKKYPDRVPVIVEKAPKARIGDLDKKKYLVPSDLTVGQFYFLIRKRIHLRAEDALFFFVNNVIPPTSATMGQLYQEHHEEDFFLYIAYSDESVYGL
Chain of Gamma-aminobutyric acid receptor-associated protein-like 1 (Homo sapiens) (Q9H0R8 whole entry, looked up): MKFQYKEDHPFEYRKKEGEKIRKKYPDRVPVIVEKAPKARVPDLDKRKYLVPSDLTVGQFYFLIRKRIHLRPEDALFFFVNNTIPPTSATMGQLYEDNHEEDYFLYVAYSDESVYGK
Chain of Gamma-aminobutyric acid receptor-associated protein-like 2 (Homo sapiens) (P60520 whole entry): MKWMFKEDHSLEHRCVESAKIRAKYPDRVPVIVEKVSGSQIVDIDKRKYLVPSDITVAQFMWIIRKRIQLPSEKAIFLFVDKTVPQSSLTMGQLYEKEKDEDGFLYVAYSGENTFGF

SMILES	Ki ([1]; read-out: Ki)	IC50 ([1]; read-out: IC50)	further results
CCCC[C@H](NC(=O)OC(C)(C)C)C(=O)Nc1c(O)c2ccc(O)cc2oc1=O	137 µM	668 µM	Ki [2]: Not Active; IC50 ([2]; read-out: IC50): 668 µM
CC(C)CCc1cccc(C(=O)Nc2c(O)c3ccc(-c4ccccc4-c4ccccc4)cc3oc2=O)c1	105 µM	515 µM	IC50 [2]: Not Active; Ki [2]: Not Active
O=C(Nc1c(O)c2ccc(O)cc2oc1=O)c1cccc(CCc2ccccc2)c1	75 µM		
O=C(Nc1c(O)c2ccc(O)cc2oc1=O)c1cccc(OCc2ccccc2)c1	44 µM		
CC(C)CCc1cccc(C(=O)Nc2c(O)c3ccc(-c4ccnn4C)cc3oc2=O)c1	44.8 µM	219 µM	
CC(C)CCc1cccc(C(=O)Nc2c(O)c3ccc(-c4cccc5ccccc45)cc3oc2=O)c1	8.8 µM	42.8 µM	
CO[C@@H]1[C@@H](OC(N)=O)[C@@H](O)[C@H](Oc2ccc3c(O)c(NC(=O)c4ccc(O)c(CC=C(C)C)c4)c(=O)oc3c2C)OC1(C)C			Activity [3]: Active; Activity [4]: inactive; Activity [5]: inactive; Activity [6]: inactive; Activity [7]: inactive
Cc1c(O)ccc2c(O)c(NC(=O)c3ccc(O)c(CCC(C)C)c3)c(=O)oc12	24.3 µM	119 µM	Kd [8]: 14.2 µM; ΔTm [9]: 0.7 °C
CC(C)CCc1cccc(C(=O)Nc2c(O)c3ccc(NC(=O)CCC(=O)O)cc3oc2=O)c1	44.3 µM	217 µM	
CC(C)CCc1cccc(C(=O)Nc2c(O)c3ccc(NS(=O)(=O)c4ccccc4)cc3oc2=O)c1	17.6 µM	85.9 µM	
CC(C)CCc1cccc(C(=O)Nc2c(O)c3ccc(NC(=O)CCCC(=O)O)cc3oc2=O)c1	46.9 µM	229 µM	
CO[C@@H]1[C@@H](OC(N)=O)[C@@H](O)[C@H](Oc2ccc3c(O)c(NC(=O)c4ccc(O)c(CCC(C)C)c4)c(=O)oc3c2C)OC1(C)C	3.3 µM	16 µM	Kd [8]: 2.8 µM; ΔTm [9]: 5.6 °C; IC50 ([2]; read-out: IC50): 72.3 µM; Ki ([2]; read-out: Ki): 8.1 µM; Kd [10]: 11.4 µM; ΔTm [11]: 5.6 °C
Cc1ccc(S(=O)(=O)Nc2ccc3c(O)c(NC(=O)c4cccc(CCC(C)C)c4)c(=O)oc3c2)cc1	12.3 µM	59.9 µM	
CC(C)C[C@@H](NC(=O)OC(C)(C)C)C(=O)Nc1c(O)c2ccc(O)cc2oc1=O			IC50 [1]: Not Active; Ki [1]: Not Active
CC(C)CCc1cccc(C(=O)Nc2c(O)c3ccc(-c4coc5ccccc45)cc3oc2=O)c1			IC50 [1]: Not Active; Ki [1]: Not Active; IC50 [2]: Not Active; Ki [2]: Not Active
Cc1ccccc1S(=O)(=O)Nc1ccc2c(O)c(NC(=O)c3cccc(CCC(C)C)c3)c(=O)oc2c1	15.6 µM	76 µM	

SMILES	Ki ([1]; read-out: Ki)	IC50 ([1]; read-out: IC50)	further results
CC(=O)Nc1ccc2c(O)c(NC(=O)c3cccc(CCC(C)C)c3)c(=O)oc2c1	24.6 µM	120 µM	
CC[C@H](C)[C@H](NC(=O)OC(C)(C)C)C(=O)Nc1c(O)c2ccc(O)cc2oc1=O			IC50 [1]: Not Active; Ki [1]: Not Active; IC50 [2]: Not Active; Ki [2]: Not Active
CC(C)CCc1ccccc1C(=O)Nc1c(O)c2ccc(O)cc2oc1=O	44 µM	215 µM	
CC(C)CCc1cccc(C(=O)Nc2c(O)c3ccc(-c4cccc(C(=O)O)c4)cc3oc2=O)c1	7.2 µM	35.3 µM	
CC(C)(C)OC(=O)NCC(=O)Nc1c(O)c2ccc(O)cc2oc1=O			IC50 [1]: Not Active; Ki [1]: Not Active; IC50 [2]: Not Active; Ki [2]: Not Active
CC(C)[C@H](NC(=O)OC(C)(C)C)C(=O)Nc1c(O)c2ccc(O)cc2oc1=O			IC50 [1]: Not Active; Ki [1]: Not Active; IC50 [2]: Not Active; Ki [2]: Not Active
CC(C)CCc1cc(C(=O)Nc2c(O)c3ccc(O)cc3oc2=O)ccc1F	21.8 µM	107 µM	
CC(C)CCc1cccc(C(=O)Nc2c(O)c3ccc(-c4ccnn4Cc4ccccc4)cc3oc2=O)c1	167 µM	813 µM	IC50 [2]: Not Active; Ki [2]: Not Active
Cc1c(O)ccc2c(O)c(NC(=O)c3cccc(CCC(C)C)c3)c(=O)oc12	32.7 µM	160 µM	Kd [8]: 15.7 µM; ΔTm [9]: 0 °C
CC(C)CCc1cccc(C(=O)Nc2c(O)c3ccc(NS(=O)(=O)Cc4ccccc4)cc3oc2=O)c1	15 µM	73.1 µM	
CCn1nccc1-c1ccc2c(O)c(NC(=O)c3cccc(CCC(C)C)c3)c(=O)oc2c1	38.9 µM	190 µM	
CC(C)CCc1cccc(C(=O)Nc2c(O)c3ccc(NS(=O)(=O)c4cccc5ccccc45)cc3oc2=O)c1	6.4 µM	31.2 µM	
COc1ccc(C(=O)Nc2c(O)c3ccc(O)cc3oc2=O)cc1CCC(C)C	13.2 µM	64.4 µM	
COc1cccc(C(=O)Nc2c(O)c3ccc(O)cc3oc2=O)c1			Ki [1]: Not Active; Ki [2]: Not Active
CC(C)CCc1cccc(C(=O)Nc2c(O)c3ccc(-c4ccc(C(=O)O)cc4)cc3oc2=O)c1	18.9 µM	92.1 µM	
O=C(Nc1c(O)c2ccc(O)cc2oc1=O)c1cccc(Oc2ccccc2)c1	44 µM		

The next lines start with results.

Ki ([1]; read-out: Ki)	IC50 ([1]; read-out: IC50)	SMILES	further results
52 µM		CC(C)CSc1cccc(C(=O)Nc2c(O)c3ccc(O)cc3oc2=O)c1	
26 µM		CCCCS(=O)(=O)Nc1cccc(C(=O)Nc2c(O)c3ccc(O)cc3oc2=O)c1	
53 µM		CC(C)CS(=O)(=O)Nc1cccc(C(=O)Nc2c(O)c3ccc(O)cc3oc2=O)c1	
18 µM		CCCCSc1cccc(C(=O)Nc2c(O)c3ccc(O)cc3oc2=O)c1	
42 µM		CCSc1cccc(C(=O)Nc2c(O)c3ccc(O)cc3oc2=O)c1	
20 µM		C=CCOc1cccc(C(=O)Nc2c(O)c3ccc(O)cc3oc2=O)c1	
32 µM		CCCSc1cccc(C(=O)Nc2c(O)c3ccc(O)cc3oc2=O)c1	
129 µM		CCOc1cccc(C(=O)Nc2c(O)c3ccc(O)cc3oc2=O)c1	Ki [2]: Not Active
130 µM		CS(=O)(=O)Nc1cccc(C(=O)Nc2c(O)c3ccc(O)cc3oc2=O)c1	
7.5 µM	36.7 µM	CC(C)CCc1cccc(C(=O)Nc2c(O)c3ccc(NS(=O)(=O)CCc4ccccc4)cc3oc2=O)c1	IC50 ([2]; read-out: IC50): 66.3 µM; Ki ([2]; read-out: Ki): 7.4 µM
143 µM		CCCOc1cccc(C(=O)Nc2c(O)c3ccc(O)cc3oc2=O)c1	
12 µM		CCCCc1cccc(C(=O)Nc2c(O)c3ccc(O)cc3oc2=O)c1	
137 µM		O=C(Nc1c(O)c2ccc(O)cc2oc1=O)c1cccc(OCC2CC2)c1	Ki [2]: Not Active
13 µM		O=C(Nc1c(O)c2ccc(O)cc2oc1=O)c1cccc(SCC2CC2)c1	
13.3 µM	64.8 µM	CC(C)CCc1cccc(C(=O)Nc2c(O)c3ccc(O)cc3oc2=O)c1	Kd [8]: 17.2 µM; ΔTm [9]: 1.4 °C
12 µM		CCCCCc1cccc(C(=O)Nc2c(O)c3ccc(O)cc3oc2=O)c1	
144 µM		CCCS(=O)(=O)Nc1cccc(C(=O)Nc2c(O)c3ccc(O)cc3oc2=O)c1	
13 µM		O=C(Nc1c(O)c2ccc(O)cc2oc1=O)c1cccc(CCC2CC2)c1	
26.2 µM	128 µM	CC(C)CCc1cc(C(=O)Nc2c(O)c3ccc(O)cc3oc2=O)ccc1O	Kd [8]: 27.5 µM; ΔTm [9]: 0.8 °C
47 µM		CC(C)Sc1cccc(C(=O)Nc2c(O)c3ccc(O)cc3oc2=O)c1	
39 µM		CC(C)S(=O)(=O)Nc1cccc(C(=O)Nc2c(O)c3ccc(O)cc3oc2=O)c1	
69 µM		CCCCOc1cccc(C(=O)Nc2c(O)c3ccc(O)cc3oc2=O)c1	
103 µM		CC(C)Oc1cccc(C(=O)Nc2c(O)c3ccc(O)cc3oc2=O)c1	
20 µM		CCCc1cccc(C(=O)Nc2c(O)c3ccc(O)cc3oc2=O)c1	
22.6 µM	110 µM	CC(C)CCc1cccc(C(=O)Nc2c(O)c3ccc(NS(=O)(=O)CC(C)C)cc3oc2=O)c1	
20 µM		CC(C)Cc1cccc(C(=O)Nc2c(O)c3ccc(O)cc3oc2=O)c1	
